In the library only some 3.1% were active in any assay of this set; here they are far more common.
GalR3 antag = human GalR3 antagonism; inhibition, % at 3 µM; HEK293 GalR3-CNG cAMP membrane potential fluorescence; galR3 body fused to GalR1 C-terminus; 0.44% of 360,000 active; AID 651719; O60755;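 active means inhibition above the screen-wide average plus 3 SD, cut at about 13% in these data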;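 further: forskolin and galanin both at EC90 stimulate the cells; cAMP rise reported by CNG channel membrane potential dye signal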
Target sequence (O60755 1-299 limits assumed): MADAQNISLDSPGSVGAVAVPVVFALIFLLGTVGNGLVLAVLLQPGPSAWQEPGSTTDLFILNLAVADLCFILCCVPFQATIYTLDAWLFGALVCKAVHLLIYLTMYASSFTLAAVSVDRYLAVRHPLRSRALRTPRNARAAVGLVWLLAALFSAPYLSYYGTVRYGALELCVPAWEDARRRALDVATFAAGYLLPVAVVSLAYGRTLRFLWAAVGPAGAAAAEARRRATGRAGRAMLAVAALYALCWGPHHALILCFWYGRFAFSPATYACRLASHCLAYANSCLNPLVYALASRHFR
GPR7 antag = antagonists of human GPR7 (neuropeptides B/W receptor 1); P48145; GPR7-expressing cells, fluorescence antagonist assay; 1.1% of 290,000 active; inhibition, % at 4.4 µM; AID 1861; in the data active means inhibition above about 16%, passing the limit was not always enough;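 further: cells stimulated with the agonist NPW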
Target sequence (P48145 whole entry, looked up): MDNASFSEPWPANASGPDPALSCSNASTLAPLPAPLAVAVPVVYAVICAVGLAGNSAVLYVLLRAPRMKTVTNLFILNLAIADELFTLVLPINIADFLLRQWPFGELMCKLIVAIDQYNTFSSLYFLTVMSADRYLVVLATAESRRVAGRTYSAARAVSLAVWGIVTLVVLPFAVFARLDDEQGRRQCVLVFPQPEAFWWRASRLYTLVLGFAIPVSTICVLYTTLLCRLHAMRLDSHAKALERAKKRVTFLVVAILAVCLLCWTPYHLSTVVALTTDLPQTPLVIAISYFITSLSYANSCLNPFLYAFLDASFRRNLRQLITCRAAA
CHO parental Ca = signal in parental CHO cells, OX1R antagonist counter-screen; parental CHO-K1, ATP-induced calcium, Fluo-8 fluorescence; inhibition, % at 5.6 µM; 0.63% of 330,000 active; AID 463079;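 active means inhibition above that plate's mean sample inhibition plus 3 SD, cut at about 26% in these data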
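test system = CHO parental line | reagent = ATP stimulus | measured by = intracellular calcium via Fluo-8 no-wash fluorescent dye | control set = ATP and no-ATP DMSO wells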
OX1R antag-1 = antagonists of human orexin 1 receptor (OX1R); inhibition, % at 6.6 µM; 1.8% of 330,000 active; OX1R-expressing cells, FRET antagonist read-out; in the data active means inhibition mostly above about 38%, no sharp cut-off; inactive means mostly below about 40%
OX1R antag-2 = human HCRTR1 antagonism; O43613; CHO/OX1R cells, Fluo-8 calcium fluorescence, orexin A; inhibition, % at 5 µM; 0.43% of 330,000 active;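 active means inhibition above its plate's threshold, mean inhibition of all tested compounds on the plate plus 3 SD, cut at about 37% in these data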
OX1R HTRF confirm = confirmation of human orexin 1 receptor antagonists, HTRF format | AID 492964 | inhibition, % at 6.6 µM | 49% of 1,800 active | OX1R-expressing cells, HTRF antagonist assay | shares compounds with OX1R antag-1; in the data active means inhibition above about 55%;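 further: CHO cells expressing OX1R stimulated with orexin A at about EC80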
CHO-K1 HTRF = counter-screen: parental CHO-K1 HTRF response. shares compounds with OX1R antag-1. 48% of 1,800 active. inhibition, % at 6.6 µM. parental CHO-K1 cells, HTRF counterscreen; in the data active means inhibition above about 17%
Numbers stand for hits; . = inactive; / = not tested or not shown.

SMILES | GalR3 antag | GPR7 antag | CHO parental Ca | OX1R antag-1 | OX1R antag-2 | OX1R HTRF confirm | CHO-K1 HTRF
CCCCN1C=CC(=C2N=c3cccc([N+](=O)[O-])c3=N2)C=C1 | . | . | . | 157 | . | 59 | 100
O=[N+]([O-])c1ccc(C2=Nn3cnnc3SC2)cc1 | . | . | . | 87.8 | . | 57.8 | 93.1
CCOc1ccccc1OCC(=O)Nc1cccc(S(=O)(=O)N2CCCCCC2)c1 | . | / | . | . | . | / | /
Cn1c(SCc2ccccc2C#N)nnc1-c1ccncc1 | . | . | . | . | . | / | /
Cc1ccnn1CC(=O)N/N=C/c1cccs1 | . | . | . | . | . | / | /
COc1ccc(CNC(=O)c2nn(-c3ccccc3)cc2OC)cc1 | . | . | . | . | . | / | /
Cc1ccc(S(=O)(=O)N(C)C)cc1NC(=O)C(C)OC(=O)C1CCC1 (centres undefined) | . | / | . | . | . | / | /
Cc1cc(=O)n2nc(N3CCCC(C(=O)NC4CCC(C)CC4)C3)sc2n1 (centres undefined) | . | . | . | . | . | / | /
COc1cccc2sc(Nc3nc(-c4ccncc4)cs3)nc12 | . | . | . | 82.3 | . | 97.5 | .
CCOc1ccccc1NC(=O)C1CCC(=O)N1S(=O)(=O)c1ccc(C)cc1 (centres undefined) | . | . | / | / | / | / | /
CCO/C(C)=N/n1c2nc3ccccc3nc2c2c(=O)n(C3CCCC3)c(C)nc21 | . | . | . | 99.5 | . | . | 36.5
CN(CC(=O)Nc1ccccc1Br)C(=O)c1ccccc1-c1nc2ccccc2s1 | . | . | . | 83.9 | . | 71.0 | .
Cc1cnc([N+](=O)[O-])n1CCOC(=O)NC(=O)c1cccc(F)c1 | . | . | . | 77.9 | . | 59.6 | .
Cc1ccc2c(c1)C1C[N+](C)(CC(=O)Nc3ccccc3Cl)CCC1N2C(=O)c1ccccc1Cl (centres undefined) | . | / | . | . | . | / | /
O=C(NCC(c1ccco1)N1CCOCC1)c1cccc([N+](=O)[O-])c1 (centres undefined) | . | . | . | . | . | / | /
N#CC1=C(N)Oc2c(oc(CO)cc2=O)C1c1ccsc1 (centres undefined) | . | . | . | 92 | . | . | 18
CCC(NC(=O)c1ccc([N+](=O)[O-])cc1[N+](=O)[O-])c1ccccc1 (centres undefined) | . | . | . | 114 | . | 55 | 50
COc1cc(/C=C/C(=O)OCC(=O)NNC(=O)c2cc(Cl)ccc2OC)ccc1O | . | / | . | . | . | / | /
CCOC(=O)c1ccc(NC(=O)c2cc3ccccc3o2)cc1 | . | . | . | 77.1 | . | 72.3 | .
COc1ccc(CN2CC(C(=O)N3CC(C)CC(C)C3)CC2=O)cc1 (centres undefined) | . | . | . | . | . | / | /
CCC(Oc1ccccc1)C(=O)Nc1ncc([N+](=O)[O-])s1 (centres undefined) | . | . | . | 79 | . | . | .
COc1ccccc1N(CC(O)COc1ccc(C)cc1)S(=O)(=O)c1ccccc1 (centres undefined) | . | . | . | 78.3 | . | 90.7 | .
[O-][n+]1c2ccccc2[n+]([O-])c2cc(O)ccc21 | . | . | . | 92.2 | . | 63.0 | 110.7
Cn1c(=O)c(=O)n(C)c2cc([N+](=O)[O-])c([N+](=O)[O-])cc21 | . | . | . | 115.5 | . | . | 62.7
C=CCOn1c(=O)c(-c2ccc(OC)cc2)[n+]([O-])c2ccccc21 | . | . | . | 98.3 | . | . | 47.6
SMILES | GalR3 antag | GPR7 antag | CHO parental Ca | OX1R antag-1 | OX1R antag-2 | OX1R HTRF confirm | CHO-K1 HTRF
CC(=O)/C(C#N)=C1\NC(=O)C(Cc2ccccc2C)S1 (centres undefined) | . | . | . | . | . | / | /
Cc1nnc(NC(=O)CC(C)c2ccccc2)s1 (centres undefined) | . | . | . | . | . | / | /
O=C(Nc1cccc(Cl)c1)Nc1ccc(Br)cc1F | . | . | . | 82.5 | . | . | .
CC1CCN(S(=O)(=O)c2cccc3cccnc23)CC1 | . | . | . | . | . | / | /
Clc1ccccc1Nc1nc(-c2cccnc2)cs1 | . | . | . | 84 | . | 77 | .
CCNc1c(C(=O)O)ccc2c1C(=O)c1ccccc1C2=O | . | . | . | 97 | . | . | 18
O=[N+]([O-])c1cc(C(F)(F)F)ccc1N1CCN(S(=O)(=O)c2ccc3c(c2)CCCC3)CC1 | . | . | . | . | . | / | /
CCOC(=O)C1CCN(C2=C(NS(=O)(=O)c3ccc(Cl)cc3)C(=O)c3ccccc3C2=O)CC1 | . | . | . | 114.0 | . | 118.7 | 42.2
Cc1cc(C)cc(Nc2ccc3nonc3c2[N+](=O)[O-])c1 | . | / | . | . | . | / | /
CCOC(=O)C1CCCN(C2=C(NS(=O)(=O)c3ccc(Br)cc3)C(=O)c3ccccc3C2=O)C1 (centres undefined) | . | . | . | 89.3 | . | 72.9 | 77.4
CN(C)C(CNC(=O)c1cccc(C(F)(F)F)c1)c1ccco1 (centres undefined) | . | . | . | . | . | / | /
COCC(C)NC(=O)c1cccc([N+](=O)[O-])c1 (centres undefined) | . | . | . | 126.9 | . | . | 18.9
Cc1ccc2cc3cc(C(=O)NCCN4CCOCC4)oc3nc2c1 | . | . | . | 117 | . | . | 38
COC(=O)c1nn(-c2ccc(OC)cc2)c(=O)c2c(N)sc(C)c12 | . | . | . | 83 | . | . | 43
COC(=O)c1ccsc1-n1cc(C#N)c(=O)n(C)c1=O | . | . | . | . | . | / | /
Cc1cccc(NC(=O)c2cc(-c3ccc(C)c(C)c3O)n[nH]2)c1 | . | . | / | / | / | / | /
O=C(CCn1c(=O)oc2ccc(Cl)cc21)N1CCN(Cc2ccccc2)CC1 | . | . | . | . | . | / | /
O=C(CCS(=O)(=O)c1cccc2nonc12)NCCc1ccccc1 | . | . | . | 87.2 | . | . | 35.6
CC(C)CCNC(=O)CCS(=O)(=O)c1cccc2nonc12 | . | . | . | . | . | / | /
O=C(O)CCCN1C(=O)c2ccc(C(=O)c3cccc([N+](=O)[O-])c3)cc2C1=O | . | . | . | 86.5 | . | . | 52.5
CCN1CCCC1CNC(=O)c1cc2cc(F)ccc2[nH]1 (centres undefined) | . | . | . | . | . | / | /
O=C1c2ccccc2C(=O)c2c1cccc2N1CCOCC1 | . | . | . | 81.2 | . | . | 33.8
Brc1cc2ccccc2[n+](Cc2ccccc2)c1 | . | / | . | 102.0 | . | . | 61.6
CCN(C(=O)CN1C(=O)c2ccc([N+](=O)[O-])cc2C1=O)C1CCS(=O)(=O)C1 (centres undefined) | . | / | . | 90.5 | . | 63.8 | 73.7
c1ccc(C[n+]2cccc3c4ccccc4ccc32)cc1 | . | . | . | 77.5 | . | . | 47.5
COc1cccc(-c2cccc(-c3nc(C(=O)NCCCN4CCOCC4)cc4c3[C@H](CCO)N(S(=O)C(C)(C)C)C4)c2)c1 (some centres undefined) | . | / | / | / | / | / | /
O=C(NCCc1ccccc1)[C@@H]1CC=C[C@@H]2CCN(Cc3ccc(Cl)c(Cl)c3)C(=O)[C@@H]21 | . | / | . | 81.9 | . | 65.8 | .
CCc1nc2ccc(C(=O)N3CCN(C(C)=O)CC3)cn2c1N(C)C(=O)c1cccc(OC)c1 | . | / | / | / | / | / | /

From PubChem
